Data on 1 molecule can be found in ChEMBL document CHEMBL4152234, “Aminobenzothiazole derivatives stabilize the thermolabile p53 cancer mutant Y220C and show anticancer activity in p53-Y220C cell lines” (Eur J Med Chem, 2018).

Assay type in all cases: cell-based
Assay [1] has as its system Cellular tumor antigen p53 (Homo sapiens), P04637 [Y220C]. Nature of the assay: Activation of p53 Y220C mutant in human NUGC3 cells assessed as change in TP73 mRNA level at 60 uM after 18 hrs by RT-PCR method relative to control. The gist of the method:
(§1)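 p53 signalling qPCR array covering 84 p53 pathway genes. Cells were exposed for 18 h, and compound and control wells both held 0.5% DMSO. Total RNA was extracted and purified. Fold-changes were calculated by the ΔΔCt method against the untreated sample, with β2-microglobulin (B2M) as the housekeeping gene. Each cell line was run in two independent biological replicates.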

Assay [2] shares this test system. Nature of the assay: Activation of p53 Y220C mutant in human NUGC3 cells assessed as change in PRC1 mRNA level at 60 uM after 18 hrs by RT-PCR method relative to control. The gist of the method:
as §1

For assay [3], the target named is T1, Cellular tumor antigen p53 (Homo sapiens, UniProt P04637). Nature of the assay: Activation of p53 in human NUGC4 cells assessed as change in TP63 mRNA level at 60 uM after 18 hrs by RT-PCR method relative to control. Particulars: read-out: FC.
The test system of assay [4] is Cellular tumor antigen p53 (Homo sapiens), P04637 [Y220C]. Nature of the assay: Activation of p53 Y220C mutant in human NUGC3 cells assessed as change in SESN2 mRNA level at 60 uM after 18 hrs by RT-PCR method relative to control. An outline of the steps:
as §1

Assay [5] has the same test system. The assay is described as follows: Activation of p53 Y220C mutant in human NUGC3 cells assessed as change in CDC25C mRNA level at 60 uM after 18 hrs by RT-PCR method relative to control. The gist of the method:
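p53 signalling qPCR array covering 84 genes. Cells were exposed for 18 h, with 0.5% DMSO in both compound and control samples. Total RNA was extracted and purified. Fold-changes were calculated by ΔΔCt using β2-microglobulin (B2M) as the housekeeping gene. Two independent biological replicates were run per cell line.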

Assay [6] deals with T1, Cellular tumor antigen p53. Nature of the assay: Activation of p53 in human NUGC4 cells assessed as change in F0X03 mRNA level at 60 uM after 18 hrs by RT-PCR method relative to control. Particulars: read-out: FC. The gist of the method:
(§2)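 p53 signaling qPCR array of 84 p53-pathway genes. Cells were treated in 6-well plates for 18 h with 0.5% DMSO in compound and control samples. Total RNA was extracted and fold-changes were obtained by the ΔΔCt method against untreated control, with β2-microglobulin (B2M) as housekeeping gene. Two independent biological replicates per cell line.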

In assay [7] the target is T1, Cellular tumor antigen p53. The assay is described as follows: Activation of p53 in human NUGC4 cells assessed as change in EI24 mRNA level at 60 uM after 18 hrs by RT-PCR method relative to control. The settings on record: read-out: FC. The gist of the method: as §2
Assay [8] concerns the target T1, Cellular tumor antigen p53. Nature of the assay: Activation of p53 in human NUGC4 cells assessed as change in CDC25C mRNA level at 60 uM after 18 hrs by RT-PCR method relative to control. The settings on record: read-out: FC. An outline of the steps: as §2

For `CCNC(=O)c1c(O)c(I)c(-n2cccc2)c2sc(N(CC)CC)nc12`, the fold change (FC) in assay [1] was 1.2; in assay [2], 1.1; in assay [4], 0.7; in assay [5], 0.7. Besides, the fold induction at 60 µM in assay [3] stood at 0.5; in assay [6], 0.8; in assay [7], 0.8; in assay [8], 0.9.
